# proCasp7 act: procaspase-7 activators, primary screen, counter-screen for procaspase-3 activator project, biochemical, absorbance, HTS, human. recombinant procaspase-7, Ac-DEVD-pNA absorbance 405 nm; D23A/D198A/D206A triple mutant, cannot self-cleave; scale: DMSO 0, 5 µM enzyme 100. Caspase-7 (Homo sapiens), P55210. hit rate 0.093% among 330,000. activation, % at 8.5 µM;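 active means percent activation above the screen-wide mean plus 3 SD, cut at about 25% in these data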
#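 System: Procaspase-7 triple mutant (PC-7 D3A); measure: % activation from two-timepoint absorbance difference, scaled to controls; times: 1 h compound preincubation, 2 h substrate cleavage, 25 °C; also added: Ac-DEVD-pNA substrate, 400 µM as added; measured by: Epi-absorbance of released pNA at 405 nm, two timepoints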
# procasp3 activ: activators of human procaspase-3 D3A mutant, primary screen, biochemical, absorbance, PC-3 D3A mutant, single concentration | Caspase-3 (Homo sapiens), P42574 | recombinant procaspase-3 D3A, Ac-DEVD-pNA absorbance 405 nm | activation, % at 8.5 µM | hit rate 0.11% among 330,000 | AID 463141, 2010;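 active means activation above the mean of all tested compounds plus 3 SD, cut at about 21% in these data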;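 further: 0% = DMSO alone and 100% = DMSO wells spiked with extra 5 µM PC-3 D3A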
#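 assay system = Procaspase-3 D3A mutant | signal = absorbance at 405 nm, 0 and 120 min | times = 1 h preincubation plus 2 h reaction at 25 °C | repeats = single replicate | read-out = % activation between DMSO and enzyme-spiked controls | medium = Zinc-free HEPES saline buffer with Triton X-100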
# LANA-H2A inh: blockers of LANA interaction with H2A/H2B – biochemical, FP readout, HTS, primary screen; cell-free LANA-H2A/H2B peptide, fluorescence polarization; AID 2629, 2010; hit rate 0.6% among 320,000; inhibition, % (no concentration beside the values); in the data active means inhibition mostly above about 10%, no sharp cut-off; inactive means mostly below about 6.7%
# Yeast superoxide: reduction of superoxide in aged yeast, primary screen, HTS; S. cerevisiae aged cells, superoxide DHE fluorescence; hits give low values; superoxide response (% of plate mean), % at 10 µM; hit rate 0.18% among 330,000; AID 2690, 2010;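 active means superoxide response under a set limit, about three screen SD below normal, cut at about 65% in these data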;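 further: yeast aged for seven days with compound at 30 °C before DHE staining; 100% = average MFI of all compound-treated wells on the plate with controls excluded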
# ARFGAP1 inhibitor: inhibitors of rat ARFGAP1 GAP activity, primary screen, biochemical, fluorescence polarization, GDP tracer; Arfgap1-stimulated ARF1 GTP hydrolysis, GDP FP detection; hit rate 0.26% among 360,000; inhibition, % at 16.5 µM; ADP-ribosylation factor GTPase-activating protein 1 (Rattus norvegicus), Q62848;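 active means inhibition above a per-plate limit, mean inhibition of low control wells plus 3 SD, cut at about 25% in these data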;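 further: 0% = DMSO wells with enzyme and 100% = wells lacking Arfgap1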
# Target sequence (Q62848 1-136 limits assumed): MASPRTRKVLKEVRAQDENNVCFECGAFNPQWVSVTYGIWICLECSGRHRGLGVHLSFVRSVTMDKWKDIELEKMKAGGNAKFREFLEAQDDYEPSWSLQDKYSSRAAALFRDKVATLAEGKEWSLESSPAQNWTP
#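 System: truncated rat Arfgap1 GAP domain / Benchmarks: high control wells lacking Arfgap1, low control full reaction with DMSO / Times: compound-enzyme preincubation 20 min, reaction 120 min, detection 60 min, 25 °C / Repeats: one replicate per compound / Also added: human ARF1(Δ1-17)-GTP substrate / Measured by: Tracer-displacement fluorescence polarization with EDTA stop, 620/688 nm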
# ASAP1 inh: inhibitors of human ASAP1 ArfGAP activity, primary screen, biochemical, fluorescence polarization; Arf-GAP with SH3 domain, ANK repeat and PH domain-containing protein 1 (Homo sapiens), …; ASAP1-stimulated ARF1 GTP hydrolysis, GDP FP detection; inhibition, % at 16.5 µM; hit rate 0.19% among 360,000; AID 624377, 2012; in the data active means inhibition above about 25%;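 further: 0% = vehicle with enzyme and substrate and 100% = no enzyme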
# Target sequence (Q9ULH1 325-724 limits assumed): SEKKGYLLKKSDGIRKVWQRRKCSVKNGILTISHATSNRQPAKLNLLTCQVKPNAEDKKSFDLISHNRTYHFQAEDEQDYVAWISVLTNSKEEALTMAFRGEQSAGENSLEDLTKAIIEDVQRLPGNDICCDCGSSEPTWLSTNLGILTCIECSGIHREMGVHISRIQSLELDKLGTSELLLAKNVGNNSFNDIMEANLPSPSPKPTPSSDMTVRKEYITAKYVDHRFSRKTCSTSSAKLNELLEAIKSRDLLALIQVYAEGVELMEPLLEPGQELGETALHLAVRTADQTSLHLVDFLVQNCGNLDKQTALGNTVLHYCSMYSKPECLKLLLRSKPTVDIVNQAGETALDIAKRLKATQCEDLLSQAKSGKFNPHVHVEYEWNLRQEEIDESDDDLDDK
# An asterisk follows results filed as active; x = no result shown; + = active, no number; ! = a repeat was not active. This is a sample that favours compounds with a hit; in the whole collection about 1.2% have one here.
SMILES,proCasp7 act,procasp3 activ,LANA-H2A inh,Yeast superoxide,ARFGAP1 inhibitor,ASAP1 inh
CCC1CCC(N2CCN(c3ccccc3F)CC2)CC1 (stereo not drawn),4,-8,1,96,7,-3
CCCCN(CC)CCCNC(=O)c1cc2c(=O)[nH]c3ccccc3c2s1,5,0,-1,94,11,1
O=C(Nc1ccnn1C1CCN(C(=O)c2cccc(C(F)(F)F)c2)CC1)C1CC1,x,x,17*,92,-1,9
O=C(CN1CCN(c2ccccc2)CC1)Nc1cccc(C(F)(F)F)c1,1,-2,-3,110,7,8
COCCn1c(Cc2cccn2C)nnc1SCC(=O)NCc1ccc2c(c1)OCO2,-8,-12,15,100,2,0
Cc1cc(C)cc(OCC(=O)OCCN2C(=O)c3ccccc3C2=O)c1,-4,9,3,109,0,-11
COc1ccc(/C=C\C(=O)c2c(O)ccc3c(C)cc(=O)oc23)cc1OC,2,3,16*,97,10,-9
COc1ccc(-c2nn(CCC#N)cc2C(=O)Nc2cccc(C(=O)O)c2)cc1[N+](=O)[O-],-2,6,15*,101,2,-2
CC(Sc1nc2ccccc2[nH]1)C(=O)Nc1ccccc1F (stereo not drawn),7,-8,13*,106,-9,-2
C[C@H](O)[C@@H]1CN2CCc3ccc(-c4ccc5c(c4)OCO5)cc3[C@@H]2C[C@@H]1N(C)C(=O)c1cccc(Cl)c1,x,x,x,x,-7,4
CN(CC(=O)Nc1ccccc1Cl)C(=O)CN1C(=O)C2CCCCC2C1=O (stereo not drawn),-3,-2,-4,135,4,7
Cc1ccc(-c2nnc(SCC(=O)N/N=C/c3ccc(C(=O)O)cc3)n2C2CCCCC2)cc1,8,6,12*,103,-4,-7
COc1ccc(S(=O)(=O)Nc2cc(C(C)C)c(O)cc2C)cc1,2,1,3,99,-2,-15
COc1ccc(C(=O)NCC2CCN(C(=O)C(=O)c3cc4ccccc4o3)CC2)cc1,x,x,x,x,3,-12
COc1ccc(C(=O)N/N=C/c2sc3ccccc3c2O)cc1,4,-15,+,69,x,x
Cc1occc1C(=O)NNC(=O)c1ccccc1Br,-15,-3,-8,93,0,4
COC(=O)C(C(C)C)N1CCc2c(C)nc3c(C#N)cnn3c21 (stereo not drawn),-4,2,60*,95,14,9
CCCc1c(C(=O)OCC)[nH]c2c1C(=O)CCC2,10,3,36*,97,4,15
Cc1c(C(=O)O)sc2nc3n(c(=O)c12)CCC(C)CC3 (stereo not drawn),-8,2,20*,118,-4,6
O=C(N/N=C/c1ccco1)c1cc(=O)[nH]c2ccccc12,-2,-7,16*,74,-14,-6
Cc1cc(NC(=O)Cn2nc(C)c([N+](=O)[O-])c2C)no1,1,-1,2,105,9,2
Cc1ccc(S(=O)(=O)CCC(=O)OCC(=O)NC(C)c2ccccc2)cc1 (stereo not drawn),4,-2,183*,109,16,-3
CCN(CC)C(=O)c1ccc(S(=O)(=O)c2ccccc2)cc1,0,-9,+,103,-4,16
Nc1n[nH]c(N)c1N=Nc1ccccc1F,1,-5,-4,115,10,0
CCOc1ccc(CCNC(=O)c2ccccc2OCc2c(C)noc2C)cc1OCC,-8,2,-1,99,14,0
SMILES,proCasp7 act,procasp3 activ,LANA-H2A inh,Yeast superoxide,ARFGAP1 inhibitor,ASAP1 inh
c1ccc(Nc2ccccn2)nc1,-2,-3,8.3*,97,-3,1
O=C(CCNC(=O)c1ccc(Br)cc1)NCCCN1CCOCC1,6,-1,51*,110,5,7
COCCOc1nc2c(c(=O)n(C)c(=O)n2C)n1CCc1ccccc1,-1,4,11*,97,5,7
O=C(NCc1ccccc1)c1onc(CSc2ccccn2)c1C(=O)NCc1ccccc1,-3,2,10,110,-4,-4
C=CCOc1ccccc1C1C2=C(CC(C)(C)CC2=O)Nc2c1c(=O)n(C)c(=O)n2C (stereo not drawn),-1,-3,0,101,5,2
NC(=O)c1cc[n+](CC(=O)NC(=O)Nc2ccccc2)cc1,8,-4,0,101,7,-18
COc1cc2c(cc1N)-c1ccc(N)cc1C2=O,x,x,x,x,-1,1
COc1ccc(-n2c(C)ccc2-c2ccccc2)cn1,-4,-4,79*,98,4,-11
COc1ccccc1C(=O)NCCC(=O)NCC1COc2ccccc2O1 (stereo not drawn),-7,0,23*,125,-6,8
CCOc1ccc(C(=O)NC(C(=O)NCCc2ccc(S(N)(=O)=O)cc2)C(C)C)cc1 (stereo not drawn),-4,9,14*,94,1,-2
COC(=O)CSc1ncnc2c1cnn2Cc1ccccc1,1,-6,2,94,-1,-4
Cc1ccccc1C(=O)Nc1ccc2c(C#N)c3nc4ccccc4nc3n2c1,-1,5,28*,125,-1,8
O=C(Nc1ccc(S(=O)(=O)Nc2cnc3ccccc3n2)cc1)c1cc(F)c(F)cc1Cl,1,2,22*,101,15,8
O=C(CCNS(=O)(=O)c1ccc(OC(F)(F)F)cc1)N1CCN(S(=O)(=O)c2cccc(F)c2)CC1,2,5,-3,101,-11,-26
CCOc1ccc(C(=O)NC(C)C2COc3ccccc3O2)cc1 (stereo not drawn),9,8,36*,89,0,4
COc1ccc(-c2ccc(=O)n(Cc3ccccc3)n2)cc1,-1,11,-2,115,0,-5
O=C(Cn1cnc2ccccc2c1=O)Nc1ccc2c(c1)OCCO2,2,1,-1,125,5,10
CC(=O)Nc1sc(NC(=O)c2ccco2)nc1-c1cccs1,17,6,4,85,-13,-1
COC(=O)c1ccccc1NC(=O)NCc1ccncc1,1,-1,35*,101,7,-3

# Source: PubChem BioAssay (several laboratories)
